The values that follow come from ChEMBL document CHEMBL1123069, “[[(4,5-Dihydro-2-oxazolyl)phenoxy]alkyl]isoxazoles. Inhibitors of picornavirus uncoating” (1985).

Assay [1] concerns Mus musculus. The experiment in a line: In vivo antiviral activity at 4 mg/kg oral dose in mice infected with Poliovirus; 8/20. Type of assay: functional. The gist of the method: (§1)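 Mice given oral drug or placebo starting 1 h before intracerebral infection with poliovirus type 2. Doses were 4, 8, 16 or 32 mg/kg, with 20 mice per group. Survival was scored as % survivors and number surviving out of total, with the test ending 20 days post-infection.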

For assay [2], the species on record is Mus musculus. The experiment in a line: Prevention of Echo-9-Induced Paralysis in Suckling mice with Placebo; expressed as no. nonparalyzed/total 0/30. Type of assay: functional. The method, boiled down:
(§2)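 Suckling mice infected subcutaneously with a lethal dose of ECHO-9 virus. Intraperitoneal dosing at 1.0, 3.3, 10 or 33 mg/kg, or placebo, began 1 h before infection and continued once daily for 8 days. Groups of 30 animals were scored for paralysis, and the test ended 14 days post-infection. Results are given as % nonparalyzed (± spread) and as the nonparalyzed/total count.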

In assay [3] the test system is Mus musculus. The experiment in a line: Prevention of Echo-9-Induced Paralysis in Suckling mice by intraperitoneal administration at dose 3.3 mg/kg; Expressed as % nonparalyzed. Type of assay: functional. The method, boiled down: as §2
Assay [4] has as its system Mus musculus. The assay is described as follows: In vivo antiviral activity at 8 mg/kg oral dose in mice infected with Poliovirus. Type of assay: functional. The gist of the method:
as §1

Assay [5] has as its system Mus musculus. The assay is described as follows: Prevention of Echo-9-Induced Paralysis in Suckling mice by intraperitoneal administration at dose 1 mg/kg; Expressed as % nonparalyzed. It is filed as functional. The method, boiled down: as §2
The subject of assay [6] is Mus musculus. The experiment in a line: In vivo antiviral activity of the compound in Placebo treated mice infected with Poliovirus. Type of assay: functional. The gist of the method:
as §1

Assay [7] deals with Mus musculus. The experiment in a line: Prevention of Echo-9-Induced Paralysis in Suckling mice by intraperitoneal administration at dose 33 mg/kg; Expressed as % nonparalyzed. It is filed as functional. The method, boiled down: as §2
For assay [8], the species on record is Mus musculus. The experiment in a line: Prevention of Echo-9-Induced Paralysis in Suckling mice with Placebo; Expressed as % nonparalyzed. It is filed as functional. The method, boiled down: as §2
Assay [9] concerns Enterovirus. The assay is described as follows: In vitro antiviral activity against Rhinovirus type-2. Type of assay: functional.
For assay [10], the system named is Mus musculus. The assay is described as follows: Prevention of Echo-9-Induced Paralysis in Suckling mice by intraperitoneal administration at dose 33 mg/kg; expressed as no. nonparalyzed/total 29/30. Type of assay: functional. The gist of the method:
as §2

In assay [11] the test system is Mus musculus. The assay is described as follows: In vivo antiviral activity at 32 mg/kg oral dose in mice infected with Poliovirus; 15/20. It is filed as functional. The gist of the method: as §1
The subject of assay [12] is Mus musculus. The experiment in a line: In vivo antiviral activity at 16 mg/kg oral dose in mice infected with Poliovirus;13/20. Type of assay: functional. The method, boiled down:
as §1

Assay [13] concerns Mus musculus. The assay is described as follows: In vivo antiviral activity at 32 mg/kg oral dose in mice infected with Poliovirus. Type of assay: functional. The method, boiled down: as §1
For assay [14], the system named is Mus musculus. The experiment in a line: Prevention of Echo-9-Induced Paralysis in Suckling mice by intraperitoneal administration at dose 1 mg/kg; expressed as no. nonparalyzed/total 2/30. It is filed as functional. The method, boiled down:
as §2

A short description of assay [15]: In vitro antiviral activity against mice infected intracerebrally with Poliovirus type-2. It is filed as functional.
Assay [16] is filed under the species Mus musculus. The experiment in a line: MIC at the Maximal testable level in mice was evaluated. To be noted: read-out: MIC. Type of assay: functional.
Assay [17] concerns Mus musculus. The assay is described as follows: In vivo antiviral activity at 8 mg/kg oral dose in mice infected with Poliovirus; 9/20. Type of assay: functional. The gist of the method: as §1
The test system of assay [18] is Mus musculus. The experiment in a line: In vivo antiviral activity at 4 mg/kg oral dose in mice infected with Poliovirus. It is filed as functional. The gist of the method:
as §1

The subject of assay [19] is Mus musculus. The assay is described as follows: Prevention of Echo-9-Induced Paralysis in Suckling mice by intraperitoneal administration at dose 10 mg/kg; Expressed as % nonparalyzed. It is filed as functional. The gist of the method:
as §2

For assay [20], the system named is Mus musculus. The assay is described as follows: Prevention of Echo-9-Induced Paralysis in Suckling mice by intraperitoneal administration at dose 10 mg/kg; expressed as no. nonparalyzed/total 19/30. It is filed as functional. The gist of the method:
as §2

The subject of assay [21] is Mus musculus. The experiment in a line: In vivo antiviral activity at 16 mg/kg oral dose in mice infected with Poliovirus. It is filed as functional. The method, boiled down: as §1
Assay [22] deals with Mus musculus. The assay is described as follows: In vivo antiviral activity of the compound in Placebo treated mice infected with Poliovirus; 4/20. It is filed as functional. The gist of the method: as §1
Assay [23] has as its system Mus musculus. The assay is described as follows: Prevention of Echo-9-Induced Paralysis in Suckling mice by intraperitoneal administration at dose 3.3 mg/kg; expressed as no. nonparalyzed/total 6/30. Type of assay: functional. The gist of the method:
as §2

Assay [24] relates to Mus musculus. The assay is described as follows: In vitro antiviral activity against mice infected intracerebrally with Poliovirus type-2; IA=Inactive. It is filed as functional, organism-based.

Converted amounts (≈) assume the structure as drawn. The source made the active and inactive calls. No cut-off for these calls is given here.

Turning to `Cc1cc(CCCCCCCOc2ccc(C3=NCCO3)cc2)on1` [DISOXARIL], the No. of survivors/total came to 8 in assay [1]; 15 in assay [11]; 13 in assay [12]; 9 in [17]; 4 in assay [22]. Moreover, the Activity in assay [2] is on record as 0; in assay [3], 20%; in assay [5], 6.7%; in assay [7], 96.7%; in assay [8] it was 0%; in assay [10] it was 29. In addition, the Activity in assay [14] stood at 2; in assay [19], 63.7%; in assay [20], 19; in assay [23], 6. Also, the Survivors in assay [4] was 45%; in assay [6] it was 20%; in [13] it was 71%; in assay [18], 40%; in assay [21], 65%. Also, the MIC in [9] is 0.1 µg/mL (≈ 0.292 µM); in assay [15], 0.004 µg/mL (≈ 0.0117 µM). For the same compound, the maximal testable concentration in assay [16] was 6.2 µg/mL.

In the case of `Cc1cc(CCCCOc2ccc(C3=NCCO3)cc2)on1`, the MIC in [9] was found to be 0.53 µg/mL (≈ 1.76 µM); in [15], 0.49 µg/mL (≈ 1.63 µM). Also, the maximal testable concentration in [16] was 6.2 µg/mL.

As for `CCOC(=O)c1ccc(OCCCCCCCc2cc(C)no2)cc1`, the MIC was 0.025 µg/mL (≈ 0.0724 µM) in assay [9] and over 0.8 µg/mL in [15].

Turning to `Cc1cc(CCCCCCCOc2ccc(C3=NC(C)(C)CO3)cc2)on1`, the MIC in assay [9] is 0.06 µg/mL (≈ 0.162 µM); in assay [15], 1.1 µg/mL (≈ 2.97 µM). Moreover, in [16], the maximal testable concentration is 3.1 µg/mL.

`Cc1cc(CCCCCCOc2ccc(C3=NCCO3)cc2)on1`: the figures for the MIC in [9] and in assay [15] were 0.12 µg/mL (≈ 0.365 µM) and 0.008 µg/mL (≈ 0.0244 µM), respectively. In addition, the maximal testable concentration in [16] amounted to 3.1 µg/mL.

`COc1ccc(OCCCCCCCc2cc(C)no2)c(Cl)c1`: the MIC was 0.04 µg/mL (≈ 0.118 µM) in assay [9] and 0.05 µg/mL (≈ 0.148 µM) in assay [15].

For `Cc1cc(CCCCCOc2ccc(C3=NCCO3)cc2)on1`, the MIC in [9] was determined as 0.1 µg/mL (≈ 0.318 µM); in assay [15] it was 0.003 µg/mL (≈ 0.00954 µM). The maximal testable concentration in [16] was determined as 3.1 µg/mL.

Turning to `Cc1cc(CCCCCCCOc2ccc(C3=NC(C)CO3)cc2)on1` (stereo not given), the results for the MIC in assay [9] and in [15] were 0.04 µg/mL (≈ 0.112 µM) and 0.12 µg/mL (≈ 0.337 µM), respectively. In addition, the maximal testable concentration in [16] came out at 3.1 µg/mL.

For `Cc1cc(CCCCCCCCOc2ccc(C3=NCCO3)cc2)on1`, the results for the MIC in assay [9] and in assay [15] were 0.16 µg/mL (≈ 0.449 µM) and 0.01 µg/mL (≈ 0.0281 µM), respectively. Moreover, the maximal testable concentration in assay [16] was found to be 8 µg/mL.

For the compound `Cc1cc(CCCCCCCOc2ccc(C3=NC(CO)CO3)cc2)on1` (stereo not given), the MIC in [9] was determined as 0.9 µg/mL (≈ 2.42 µM). Also, in assay [24], the MIC result was “inactive”. For the same compound, the maximal testable concentration in assay [16] was determined as 3.1 µg/mL.

`COCC1CN=C(c2ccc(OCCCCCCCc3cc(C)no3)cc2)O1` (stereo not given) gave an MIC in assay [9] of 0.2 µg/mL (≈ 0.517 µM). Moreover, the MIC result in assay [24] is “inactive”. For the same compound, the maximal testable concentration in assay [16] was determined as 3.1 µg/mL.

As to `Cc1cc(CCCCCCCOc2ccc(C3=NCC(CO)O3)cc2)on1` (stereo not given), the MIC in assay [9] turned out to be 1.6 µg/mL (≈ 4.3 µM); in assay [15], 2.6 µg/mL (≈ 6.98 µM). In addition, the maximal testable concentration in [16] turned out to be 3.1 µg/mL.

For the compound `Cc1cc(CCCCCCCOc2ccc(C3=N[C@H](C)CO3)cc2)on1`, the MIC in [9] is 0.02 µg/mL (≈ 0.0561 µM); in [15], 0.16 µg/mL (≈ 0.449 µM). For the same compound, in assay [16], the maximal testable concentration came to 3.1 µg/mL.

For `Cc1cc(CCCCCCCOc2ccc(C3=NCC(C)O3)cc2)on1` (stereo not given), the values for the MIC in [9] and in assay [15] were 0.06 µg/mL (≈ 0.168 µM) and 0.49 µg/mL (≈ 1.37 µM), respectively. Besides, in assay [16], the maximal testable concentration was determined as 6.2 µg/mL.
